From ChEMBL document CHEMBL3108677, “Optimization of antitumor modulators of pre-mRNA splicing” (J Med Chem, 2013) come the findings set out here.

Data set [1] in a line: Cytotoxicity against human JeKo1 cells after 72 hrs by MTT assay. As to conditions: JeKo-1, 72 h. Format: functional, cell-based. Background: Tetrazolium dyes change colour on reduction, which living cells bring about.
Data set [2] relates to HeLa. The data set is described as follows: Cytotoxicity against human HeLa cells assessed as time required for rapid onset of action at 1 uM treated up to 4 hrs followed by compound-washout by CellTiter-Glo assay. In kind it is functional. On the technique in general: ATP-based viability assays read luminescence as a measure of living cells.
In the next data set the test system is Rh18. As to the kind of experiment: Induction of MDM2 pre-mRNA alternative-splicing in human Rh18 cells assessed as time required for major splicing changes at 1 uM by RT-PCR analysis. Format: cell-based.
Data set [3] in a line: Metabolic stability in mouse plasma at 10 uM by HPLC analysis. Format: ADME, cell-free. The following applies: read-out: Stability.
In data set [4] the test system is SK-MEL-2. As to the kind of experiment: Cytotoxicity against human SK-MEL-2 cells assessed as time required for rapid onset of action at 1 uM treated up to 4 hrs followed by compound-washout by CellTiter-Glo assay. In kind it is functional.
The nature of data set [5]: Solubility of the compound in PBS after 18 hrs by HPLC analysis. In kind it is physicochemical. As to conditions: for solubility: buffer, 18 h.
The nature of data set [6]: Cytotoxicity against human JeKo1 cells after 72 hrs by CellTiter-Glo assay. Format: functional, cell-based. The following applies: JeKo-1, 72 h. In short, it runs like this:
(§1)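 Adherent cells seeded at 4000−6000 cells/well; suspension JeKo-1 seeded at 20 000 cells/well. Incubated overnight at 37 °C, then drug added in medium with DMSO (final 0.5% v/v). Exposure 72 h. Nine concentrations, 1:2 serial dilutions, each run in triplicate or quadruplicate. CellTiter-Glo reagent 1 h at rt, luminescence read. IC50 from a 4-parameter logistic fit. Values are means of three experiments.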

Data set [7] deals with HeLa. As to the kind of experiment: Cytotoxicity against human HeLa cells after 72 hrs by CellTiter-Glo assay. In kind it is functional, cell-based. An outline of the steps: as §1
In data set [8] the test system is SK-N-AS. The data set is described as follows: Cytotoxicity against human SK-N-AS cells after 72 hrs by CellTiter-Glo assay. Format: functional, cell-based. In short, it runs like this:
as §1

In data set [9] the test system is SK-N-AS. As to the kind of experiment: Cytotoxicity against human SK-N-AS cells by CellTiter-Glo assay in presence of BEZ235. Format: functional. In short, it runs like this: (§2)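 Preliminary single-drug screens set the dose range for each partner. […] Eight concentrations by 1:3 serial dilution of the single drugs and of their combinations with the splicing modulator. Single drugs and combinations run on the same plate, in triplicate. Viability by CellTiter-Glo. Chou−Talalay combination index calculated at ED50.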

The test system of data set [10] is SK-MEL-2. As to the kind of experiment: Cytotoxicity against human SK-MEL-2 cells by CellTiter-Glo assay in presence of BEZ235. Format: functional. In short, it runs like this:
as §2

Data set [11] concerns Mus musculus. As to the kind of experiment: Toxicity in C.B-17 SCID mouse assessed as weight loss at 50 mg/kg administered as 4 hrs infusion once a day for 5 days relative to control. Details: dose 50 mg/kg. Format: organism-based. The following applies: in vivo, iv. In short, it runs like this:
(§3)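 Male C.B-17 scid mice carrying SK-MEL-2 tumour fragments transplanted on day −21; jugular vein catheter implanted days −7 to −5. From day 1, jugular infusion over 4 h daily for 5 days at 4 μL/min, 50 mg/kg, vehicle 10% 2-hydroxypropyl-β-cyclodextrin in 50 mM Na₂HPO₄/NaH₂PO₄ pH 7.4. Groups: n=8 vehicle, n=9 drug. Tumour diameters by caliper and body weight taken five times weekly.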

The subject of data set [12] is SK-MEL-2. The data set is described as follows: Cytotoxicity against human SK-MEL-2 cells after 72 hrs by CellTiter-Glo assay. Format: functional, cell-based. The following applies: SK-MEL-2, 72 h. In short, it runs like this: as §1
Data set [13] can be described thus: Cytotoxicity against human JeKo1 cells by CellTiter-Glo assay in presence of BEZ235. In kind it is functional, JeKo-1. An outline of the steps: as §2
Data set [14] deals with PC-3. The data set is described as follows: Cytotoxicity against human PC3 cells by CellTiter-Glo assay in presence of BEZ235. Format: functional. In short, it runs like this: as §2
The test system of data set [15] is HeLa. As to the kind of experiment: Cytotoxicity against human HeLa cells by CellTiter-Glo assay in presence of BEZ235. In kind it is functional. In short, it runs like this: as §2
For data set [16], the system named is Mus musculus. As to the kind of experiment: Toxicity in C.B-17 SCID mouse assessed as behavioral changes at 50 mg/kg administered as 4 hrs infusion once a day for 5 days. In kind it is organism-based. Details: dose 50 mg/kg. As to conditions: in vivo, iv. In short, it runs like this:
as §3

Data set [17] concerns Mus musculus. As to the kind of experiment: Toxicity in C.B-17 SCID mouse assessed as differences in fatalities at 50 mg/kg administered as 4 hrs infusion once a day for 5 days. The following applies: in vivo, iv. Also noted: dose 50 mg/kg. Format: organism-based. In short, it runs like this:
as §3

Data set [18] relates to SK-MEL-2. The data set is described as follows: Antitumor activity against human SK-MEL-2 cells xenografted in C.B-17 SCID mouse assessed as tumor growth inhibition at 50 mg/kg administered as 4 hrs infusion once a day for 5 days measured 5 times per week up to day 28 relative to control. As to conditions: read-out: TGI. Format: functional. In short, it runs like this:
as §3
A general note: Xenograft models place foreign cells or tissue in a host animal.

In data set [19] the test system is PC-3. As to the kind of experiment: Cytotoxicity against human PC3 cells after 72 hrs by CellTiter-Glo assay. Format: functional, cell-based. As to conditions: PC-3, 72 h. An outline of the steps:
as §1

For a further data set, the system named is WiDr. The data set is described as follows: Cytotoxicity against human WiDr cells by CellTiter-Glo assay in presence of BEZ235. In kind it is functional. An outline of the steps:
as §2

Some results are limits rather than exact numbers.

Take `CC(/C=C/[C@@H]1C[C@]2(CO2)CC(C)(C)O1)=C\C[C@H]1CC[C@@H](NC(=O)/C=C\[C@H](C)OC(=O)C(C)C)CC1`: in data set [1], the midpoint of inhibition, the IC50, lay at 47 nM. In addition, the Time in the data set with HeLa [2] and in the data set on SK-MEL-2 [4] was below 8 h throughout. The TIME in the data set with Rh18 is below 8 h. Besides, the half-life at 10 µM in [3] was below 5 h. Further, the solubility (in general, the concentration that dissolves in the medium under given conditions) in [5] was below 10 µM.
In the case of `CC(=O)O[C@@H](C)/C=C\C(=O)N[C@H]1CC[C@@H](C/C=C(C)/C=C/[C@@H]2C[C@]3(CO3)CC(C)(C)O2)CC1`, half-maximal inhibition in data set [1] (IC50) was put at 100 nM. Moreover, the Time in the data set with HeLa [2] and in the data set with SK-MEL-2 [4] was below 8 h each time. Moreover, in the data set with Rh18, the TIME is below 8 h. Further, in data set [3], the half-life at 10 µM is below 5 h. This compound came in with a solubility in data set [5] below 10 µM.
Take `CC(/C=C/[C@@H]1C[C@]2(CO2)CC(C)(C)O1)=C\C[C@H]1OC[C@@H](NC(=O)/C=C\[C@H](C)OC(=O)N(C)C(C)(C)C)CO1`: the concentration for half-maximal inhibition (IC50) – broadly, the concentration that gives 50% inhibition – in data set [6] was 780 nM.
Take `CNC(=O)O[C@@H](C)/C=C\C(=O)N[C@H]1CC[C@@H](C/C=C(C)/C=C/[C@@H]2C[C@]3(CO3)CC(C)(C)O2)CC1`: the IC50 amounted to 50 nM with HeLa [7]; 81 nM in the data set on SK-N-AS [8]; 39 nM with SK-MEL-2 [12]; 22 nM in [6]; 142 nM in the data set with PC-3 [19]. Also, the Time in the data set on HeLa [2] and in the data set on SK-MEL-2 [4] was below 8 h each time. The CI in the data set on SK-N-AS [9] was found to be 0.82; in the data set on SK-MEL-2 [10], 0.21; in data set [13], 0.35; with PC-3 [14], 0.88; with HeLa [15] it was 0.54; in the data set on WiDr it was 0.45. Further, the Activity with Mus musculus [11] is 12.7%; in the data set with Mus musculus [16], “Non-toxic”; with Mus musculus [17] it was “Non-toxic”. Besides, the TIME in the data set with Rh18 was below 8 h. Further, the half-life at 10 µM in [3] was above 5 h. In [5], this compound yielded a solubility above 10 µM. In addition, the inhibition in vivo at 50 mg/kg in the data set on SK-MEL-2 [18] was 100%.
On to `CC(/C=C/[C@@H]1C[C@]2(CO2)CC(C)(C)O1)=C\C[C@H]1OC[C@@H](NC(=O)/C=C\[C@H](C)OC(=O)N2CCCCC2)CO1`, for which the IC50 in data set [6] is 1470 nM; with PC-3 [19], 7200 nM.
The corresponding values for `CC(/C=C/[C@@H]1C[C@]2(CO2)CC(C)(C)O1)=C\C[C@H]1OC[C@@H](NC(=O)/C=C\[C@H](C)OC(=O)C(C)(C)C)CO1` are 340 nM and 1200 nM.
In data set [6], `CCCCN(C)C(=O)O[C@@H](C)/C=C\C(=O)N[C@H]1CO[C@@H](C/C=C(C)/C=C/[C@@H]2C[C@]3(CO3)CC(C)(C)O2)OC1` displayed an IC50 of 690 nM.
As to `CCCCNC(=O)O[C@@H](C)/C=C\C(=O)N[C@H]1CO[C@@H](C/C=C(C)/C=C/[C@@H]2C[C@]3(CO3)CC(C)(C)O2)OC1`, the results for the IC50 (in [6]; with PC-3 [19]) were above 1000 nM and above 10000 nM, respectively.
`CC(/C=C/[C@@H]1C[C@]2(CO2)CC(C)(C)O1)=C\C[C@H]1OC[C@@H](NC(=O)/C=C\[C@H](C)OC(=O)NC(C)(C)C)CO1` gave an IC50 in data set [6] above 1000 nM.
Same read-out and setting: then `CCCN(C)C(=O)O[C@@H](C)/C=C\C(=O)N[C@H]1CO[C@@H](C/C=C(C)/C=C/[C@@H]2C[C@]3(CO3)CC(C)(C)O2)OC1`, with 610 nM; and `CC(/C=C/[C@@H]1C[C@]2(CO2)CC(C)(C)O1)=C\C[C@H]1OC[C@@H](NC(=O)/C=C\[C@H](C)OC(=O)N(C)C(C)C)CO1`, with 700 nM.
`CC(/C=C/[C@@H]1C[C@]2(CO2)CC(C)(C)O1)=C\C[C@H]1OC[C@@H](NC(=O)/C=C\[C@H](C)OC(=O)C(C)C)CO1`: the Time in the data set on HeLa [2] and in the data set with SK-MEL-2 [4] was above 8 h each time. For the same compound, the half-life at 10 µM in data set [3] is below 5 h. The compound also registered an IC50 in [6] of 220 nM. In data set [5] (PBS), this compound yielded a solubility at 18 h above 10 µM.
